System: U2OS
Assay: Multiplex assay against U2OS
Format: toxicity, cell-based
Conditions: human
Outline: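 Live cells were stained at seeding with Hoechst33342, BioTracker Green Microtubule Cytoskeleton Dye, MitoTracker Red and Annexin V Alexa Fluor 680, then imaged on a CQ1 microscope at 37°C and 5% CO2 after compound addition. CellPathfinder machine-learning gating split cells into Hoechst high-intensity objects or normal cells. Normal cells were split into healthy, pyknosed or fragmented nuclei, and pyknosed cells into mitotic or apoptotic. Tubulin, mitochondrial-mass and membrane-permeability phenotypes are per cents of healthy-nucleus cells.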

[1] = 12 h, 1 µM, compound concentration 1 uM, replicate 1
[2] = 12 h, 1 µM, compound concentration 1 uM, replicate 2
[3] = 12 h, 10 µM, compound concentration 10 uM, replicate 1
[4] = 12 h, 10 µM, compound concentration 10 uM, replicate 2
[5] = 24 h, 1 µM, compound concentration 1 uM, replicate 1
[6] = 24 h, 1 µM, compound concentration 1 uM, replicate 2
[7] = 24 h, 10 µM, compound concentration 10 uM, replicate 1
[8] = 24 h, 10 µM, compound concentration 10 uM, replicate 2

CNC(=O)Nc1ccc2c(c1)[C@@]1(CC2)OC(=O)N(CC(=O)N(Cc2ccc(F)cc2)[C@@H](C)C(F)(F)F)C1=O [A-486]
Population Apoptotic (%) [1]: 47%
Population Fragmented Nuclei (%) [1]: 4%
Population Healthy Nuclei (%) [1]: 81%
Population Hoechst High Intensity Objects (%) [1]: 4%
Population Membrane Permeable-Phenotype (%) [1]: 63%
Population Mitochondria Different-Phenotype (%) [1]: 11%
Population Mitotic Cells (%) [1]: 52%
Population Normal (%) [1]: 95%
Population Pyknosed Nuclei (%) [1]: 14%
Population Tubulin-Different-Phenotype (%) [1]: 57%
Total Cell Count [1]: 248
Population Apoptotic (%) [2]: 75%
Population Fragmented Nuclei (%) [2]: 7%
Population Healthy Nuclei (%) [2]: 88%
Population Hoechst High Intensity Objects (%) [2]: 11%
Population Membrane Permeable-Phenotype (%) [2]: 59%
Population Mitochondria Different-Phenotype (%) [2]: 19%
Population Mitotic Cells (%) [2]: 25%
Population Normal (%) [2]: 88%
Population Pyknosed Nuclei (%) [2]: 4%
Population Tubulin-Different-Phenotype (%) [2]: 60%
Total Cell Count [2]: 105
Population Apoptotic (%) [3]: 27%
Population Fragmented Nuclei (%) [3]: 3%
Population Healthy Nuclei (%) [3]: 85%
Population Hoechst High Intensity Objects (%) [3]: 1%
Population Membrane Permeable-Phenotype (%) [3]: 9%
Population Mitochondria Different-Phenotype (%) [3]: 19%
Population Mitotic Cells (%) [3]: 72%
Population Normal (%) [3]: 99%
Population Pyknosed Nuclei (%) [3]: 11%
Population Tubulin-Different-Phenotype (%) [3]: 12%
Total Cell Count [3]: 201
Population Apoptotic (%) [4]: 33%
Population Fragmented Nuclei (%) [4]: 6%
Population Healthy Nuclei (%) [4]: 83%
Population Hoechst High Intensity Objects (%) [4]: 11%
Population Membrane Permeable-Phenotype (%) [4]: 21%
Population Mitochondria Different-Phenotype (%) [4]: 26%
Population Mitotic Cells (%) [4]: 66%
Population Normal (%) [4]: 88%
Population Pyknosed Nuclei (%) [4]: 10%
Population Tubulin-Different-Phenotype (%) [4]: 28%
Total Cell Count [4]: 102
Population Apoptotic (%) [5]: 33%
Population Fragmented Nuclei (%) [5]: 3%
Population Healthy Nuclei (%) [5]: 89%
Population Hoechst High Intensity Objects (%) [5]: 4%
Population Membrane Permeable-Phenotype (%) [5]: 45%
Population Mitochondria Different-Phenotype (%) [5]: 14%
Population Mitotic Cells (%) [5]: 66%
Population Normal (%) [5]: 95%
Population Pyknosed Nuclei (%) [5]: 6%
Population Tubulin-Different-Phenotype (%) [5]: 30%
Total Cell Count [5]: 329
Population Apoptotic (%) [6]: 75%
Population Fragmented Nuclei (%) [6]: 7%
Population Healthy Nuclei (%) [6]: 88%
Population Hoechst High Intensity Objects (%) [6]: 7%
Population Membrane Permeable-Phenotype (%) [6]: 44%
Population Mitochondria Different-Phenotype (%) [6]: 18%
Population Mitotic Cells (%) [6]: 25%
Population Normal (%) [6]: 92%
Population Pyknosed Nuclei (%) [6]: 3%
Population Tubulin-Different-Phenotype (%) [6]: 27%
Total Cell Count [6]: 115
Population Apoptotic (%) [7]: 46%
Population Fragmented Nuclei (%) [7]: 2%
Population Healthy Nuclei (%) [7]: 92%
Population Hoechst High Intensity Objects (%) [7]: 0%
Population Membrane Permeable-Phenotype (%) [7]: 5%
Population Mitochondria Different-Phenotype (%) [7]: 14%
Population Mitotic Cells (%) [7]: 53%
Population Normal (%) [7]: 99%
Population Pyknosed Nuclei (%) [7]: 5%
Population Tubulin-Different-Phenotype (%) [7]: 17%
Total Cell Count [7]: 277
Population Apoptotic (%) [8]: 40%
Population Fragmented Nuclei (%) [8]: 5%
Population Healthy Nuclei (%) [8]: 90%
Population Hoechst High Intensity Objects (%) [8]: 9%
Population Membrane Permeable-Phenotype (%) [8]: 14%
Population Mitochondria Different-Phenotype (%) [8]: 33%
Population Mitotic Cells (%) [8]: 60%
Population Normal (%) [8]: 90%
Population Pyknosed Nuclei (%) [8]: 4%
Population Tubulin-Different-Phenotype (%) [8]: 37%
Total Cell Count [8]: 126

Cc1nc(N2CC[C@H](O)C2)ncc1-c1cc(C(F)(F)F)cc2[nH]ncc12
Population Apoptotic (%) [1]: 25%
Population Fragmented Nuclei (%) [1]: 2%
Population Healthy Nuclei (%) [1]: 93%
Population Hoechst High Intensity Objects (%) [1]: 3%
Population Membrane Permeable-Phenotype (%) [1]: 6%
Population Mitochondria Different-Phenotype (%) [1]: 24%
Population Mitotic Cells (%) [1]: 75%
Population Normal (%) [1]: 96%
Population Pyknosed Nuclei (%) [1]: 4%
Population Tubulin-Different-Phenotype (%) [1]: 22%
Total Cell Count [1]: 181
Population Apoptotic (%) [2]: 14%
Population Fragmented Nuclei (%) [2]: 4%
Population Healthy Nuclei (%) [2]: 89%
Population Hoechst High Intensity Objects (%) [2]: 11%
Population Membrane Permeable-Phenotype (%) [2]: 5%
Population Mitochondria Different-Phenotype (%) [2]: 28%
Population Mitotic Cells (%) [2]: 85%
Population Normal (%) [2]: 88%
Population Pyknosed Nuclei (%) [2]: 5%
Population Tubulin-Different-Phenotype (%) [2]: 19%
Total Cell Count [2]: 111
Population Apoptotic (%) [3]: 60%
Population Fragmented Nuclei (%) [3]: 6%
Population Healthy Nuclei (%) [3]: 88%
Population Hoechst High Intensity Objects (%) [3]: 1%
Population Membrane Permeable-Phenotype (%) [3]: 8%
Population Mitochondria Different-Phenotype (%) [3]: 22%
Population Mitotic Cells (%) [3]: 40%
Population Normal (%) [3]: 98%
Population Pyknosed Nuclei (%) [3]: 5%
Population Tubulin-Different-Phenotype (%) [3]: 26%
Total Cell Count [3]: 158
Population Apoptotic (%) [4]: 16%
Population Fragmented Nuclei (%) [4]: 9%
Population Healthy Nuclei (%) [4]: 84%
Population Hoechst High Intensity Objects (%) [4]: 12%
Population Membrane Permeable-Phenotype (%) [4]: 6%
Population Mitochondria Different-Phenotype (%) [4]: 31%
Population Mitotic Cells (%) [4]: 83%
Population Normal (%) [4]: 87%
Population Pyknosed Nuclei (%) [4]: 6%
Population Tubulin-Different-Phenotype (%) [4]: 41%
Total Cell Count [4]: 153
Population Apoptotic (%) [5]: 27%
Population Fragmented Nuclei (%) [5]: 1%
Population Healthy Nuclei (%) [5]: 94%
Population Hoechst High Intensity Objects (%) [5]: 1%
Population Membrane Permeable-Phenotype (%) [5]: 7%
Population Mitochondria Different-Phenotype (%) [5]: 25%
Population Mitotic Cells (%) [5]: 72%
Population Normal (%) [5]: 98%
Population Pyknosed Nuclei (%) [5]: 4%
Population Tubulin-Different-Phenotype (%) [5]: 24%
Total Cell Count [5]: 260
Population Apoptotic (%) [6]: 14%
Population Fragmented Nuclei (%) [6]: 3%
Population Healthy Nuclei (%) [6]: 92%
Population Hoechst High Intensity Objects (%) [6]: 6%
Population Membrane Permeable-Phenotype (%) [6]: 3%
Population Mitochondria Different-Phenotype (%) [6]: 24%
Population Mitotic Cells (%) [6]: 85%
Population Normal (%) [6]: 93%
Total Cell Count [6]: 121
Population Apoptotic (%) [7]: 27%
Population Fragmented Nuclei (%) [7]: 3%
Population Healthy Nuclei (%) [7]: 91%
Population Hoechst High Intensity Objects (%) [7]: 4%
Population Membrane Permeable-Phenotype (%) [7]: 5%
Population Mitochondria Different-Phenotype (%) [7]: 12%
Population Mitotic Cells (%) [7]: 72%
Population Normal (%) [7]: 95%
Population Pyknosed Nuclei (%) [7]: 4%
Population Tubulin-Different-Phenotype (%) [7]: 28%
Total Cell Count [7]: 173
Population Apoptotic (%) [8]: 21%
Population Fragmented Nuclei (%) [8]: 5%
Population Healthy Nuclei (%) [8]: 81%
Population Hoechst High Intensity Objects (%) [8]: 9%
Population Membrane Permeable-Phenotype (%) [8]: 13%
Population Mitochondria Different-Phenotype (%) [8]: 40%
Population Mitotic Cells (%) [8]: 78%
Population Normal (%) [8]: 90%
Population Pyknosed Nuclei (%) [8]: 12%
Population Tubulin-Different-Phenotype (%) [8]: 46%
Total Cell Count [8]: 141

From ChEMBL document CHEMBL4689842, “EUbOPEN Chemogenomics Library wave 1” (2021)
